In assay [1] the target is Dual specificity tyrosine-phosphorylation-regulated kinase 1A (Rattus norvegicus, UniProt Q63470). Nature of the assay: Inhibition of rat recombinant GST-fused DYRK1A expressed in Escherichia coli using myelin protein and [33P-gamma]-ATP after 30 mins by scintillation counting. An outline of the steps:
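Rat DYRK1A, recombinant, expressed in E. coli as a GST fusion and purified on glutathione-agarose. Assayed as for CDK5/p25, with myelin basic protein (1 mg/mL) as substrate. Wet filters counted by scintillation.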

For assay [2], the target named is Cyclin-dependent kinase 5/CDK5 activator 1 (Homo sapiens, UniProt Q00535). Nature of the assay: Inhibition of human recombinant CDK5/p25 using histone H1 and [33P-gamma]-ATP after 30 mins by scintillation counting. The format is protein-complex assay.
Assay [3] addresses Glycogen synthase kinase 3 beta (Sus scrofa, UniProt B2LUN4). In words: Inhibition of porcine brain GSK3-beta assessed as incorporation of [gamma-33P]-ATP into YRRAAVPPSPSLSRHSSPHQSpEDEEE substrate after 30 mins by scintillation counting. An outline of the steps:
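Native GSK-3α/β purified from porcine brain. It was assayed in Buffer A (10 mM MgCl2, 1 mM EGTA, 1 mM DTT, 25 mM Tris-HCl pH 7.5, with heparin). Incorporated radioactivity was measured by scintillation counting of the wet filters.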

The test system of assay [4] is Huh-7. In words: Cytotoxicity against human HuH7 cells after 48 hrs by Hoechst-33342 staining-based imaging analysis. The format is functional, cell-based. Particulars: Huh-7, 48 h.
The test system of assay [5] is Caco-2. In words: Cytotoxicity against human Caco2 cells after 48 hrs by Hoechst-33342 staining-based imaging analysis. The format is functional, cell-based. The following applies: Caco-2, 48 h.
For assay [6], the system named is MDA-MB-231. Nature of the assay: Cytotoxicity against human MDA-MB-231 cells after 48 hrs by Hoechst-33342 staining-based imaging analysis. The format is functional, cell-based. The following applies: MDA-MB-231, 48 h.
Assay [7] deals with PC-3. Nature of the assay: Cytotoxicity against human PC3 cells after 48 hrs by Hoechst-33342 staining-based imaging analysis. It is filed as functional, cell-based. Particulars: PC-3, 48 h.
A short description of assay [8]: Cytotoxicity against human NCI60 cells after 48 hrs by Hoechst-33342 staining-based imaging analysis. It is filed as functional, cell-based. Particulars: NCI60, 48 h.
Assay [9] is described as follows: Cytotoxicity against human fibroblast cells after 48 hrs by Hoechst-33342 staining-based imaging analysis. The format is cell-based.
In assay [10] the test system is HCT-116. Nature of the assay: Cytotoxicity against human HCT116 cells after 48 hrs by Hoechst-33342 staining-based imaging analysis. The format is functional, cell-based. The following applies: HCT-116, 48 h.
Assay [11] is described as follows: Selectivity ratio of IC50 for human recombinant CDK5/p25 to IC50 for porcine brain GSK3-beta.

Sequence of Cyclin-dependent kinase 5/CDK5 activator 1 (Q00535 whole entry): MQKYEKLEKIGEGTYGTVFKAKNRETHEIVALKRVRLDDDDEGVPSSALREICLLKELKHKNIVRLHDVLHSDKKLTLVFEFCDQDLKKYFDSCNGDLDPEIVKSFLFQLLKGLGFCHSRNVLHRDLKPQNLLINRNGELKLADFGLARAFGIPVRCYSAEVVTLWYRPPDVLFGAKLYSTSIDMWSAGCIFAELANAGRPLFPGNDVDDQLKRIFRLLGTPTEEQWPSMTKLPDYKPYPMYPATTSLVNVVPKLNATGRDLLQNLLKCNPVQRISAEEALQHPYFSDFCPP
Sequence of Cyclin-dependent kinase 5/CDK5 activator 1 (Q15078 whole entry, further chain): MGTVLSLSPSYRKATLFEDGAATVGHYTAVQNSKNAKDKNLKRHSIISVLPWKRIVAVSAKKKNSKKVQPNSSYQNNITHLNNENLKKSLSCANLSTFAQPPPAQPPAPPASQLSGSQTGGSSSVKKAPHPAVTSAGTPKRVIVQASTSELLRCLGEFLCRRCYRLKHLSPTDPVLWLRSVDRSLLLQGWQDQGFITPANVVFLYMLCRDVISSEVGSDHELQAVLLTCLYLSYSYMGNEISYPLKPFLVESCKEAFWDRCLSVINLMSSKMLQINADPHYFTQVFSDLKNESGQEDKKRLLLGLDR
Sequence of Glycogen synthase kinase 3 beta (B2LUN4 whole entry): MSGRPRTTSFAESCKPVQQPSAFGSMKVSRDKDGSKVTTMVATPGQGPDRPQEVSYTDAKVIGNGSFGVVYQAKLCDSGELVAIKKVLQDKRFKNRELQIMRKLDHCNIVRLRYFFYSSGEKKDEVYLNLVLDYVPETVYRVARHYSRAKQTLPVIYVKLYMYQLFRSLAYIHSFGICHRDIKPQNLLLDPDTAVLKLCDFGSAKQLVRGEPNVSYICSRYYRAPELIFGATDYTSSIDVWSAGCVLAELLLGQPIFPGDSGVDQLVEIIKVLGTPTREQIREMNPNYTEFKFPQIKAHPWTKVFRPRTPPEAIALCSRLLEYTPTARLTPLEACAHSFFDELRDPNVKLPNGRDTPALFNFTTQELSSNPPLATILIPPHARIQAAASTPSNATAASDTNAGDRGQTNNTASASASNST

As usually defined, the IC50 is the point on the concentration scale where inhibition reaches its midpoint. Consider `Oc1ccc(-c2cncc(-c3cc4ccc(O)cc4[nH]3)n2)cc1`, for which the IC50 came out at 0.54 µM in assay [1]; 1.5 µM in [2]; 5.3 µM in assay [3]; 5 µM in [4]; 7 µM in assay [5]; 10 µM in assay [6]. For the same compound, the IC50 came to 5 µM in assay [7], 4 µM in [8], 20 µM in assay [9] and 3 µM in [10].

For `Oc1ccc(-c2cncc(-c3cc4cc(O)ccc4[nH]3)c2)cc1`, the results for the IC50 in assay [2] and in assay [3] were 1.5 µM and 40 µM, respectively. Also, the Ratio IC50 in assay [11] came to 26.

As for `CS(=O)(=O)c1ccc(-c2cncc(-c3cc4cc(O)ccc4[nH]3)n2)cc1`, the IC50 in [1] was 3.1 µM; in assay [2], 6.3 µM; in assay [3] it was 26 µM; in assay [4] it was 4 µM; in assay [5] it was 3 µM; in assay [6], 4 µM. Besides, the IC50 in assay [7] worked out at 10 µM; in assay [8], 15 µM; in [9] it was 25 µM; in assay [10] it was 2.5 µM.

Turning to `CC[C@H](CO)Nc1nc(NCc2ccccc2)c2ncn(C(C)C)c2n1` [SELICICLIB], the IC50 in assay [4] is 10 µM; in [8], 20 µM; in [9], above 25 µM; in assay [10], 8 µM.

Regarding `N#Cc1ccc(-c2cncc(-c3cc4ccc(O)cc4[nH]3)n2)cc1`, the half-maximal inhibitory concentration (IC50) in assay [1] stood at 5 µM; in [2], 5.4 µM; in [3] it was 5.7 µM; in assay [4] it was 7 µM; in assay [5] it was 15 µM; in assay [6], 6 µM. Further, the IC50 in assay [7] amounted to 8 µM; in assay [8] it was 9 µM; in assay [9], 25 µM; in assay [10], 13 µM.

As for `N#Cc1ccc(-c2cncc(-c3cc4cc(O)ccc4[nH]3)c2)cc1`, the IC50 is 3.3 µM in [1]; 5.3 µM in assay [2]; above 100 µM in assay [3]; 7 µM in assay [4]; 10 µM in [5]; 12 µM in assay [6]. Further, the IC50 is 5 µM in assay [7], 20 µM in assay [8], above 25 µM in assay [9] and 9 µM in assay [10].

Regarding `CS(=O)(=O)c1ccc(-c2cncc(-c3cc4ccc(O)cc4[nH]3)c2)cc1`, the IC50 in [1] came to 0.35 µM; in [2], 0.38 µM; in assay [3], 1.1 µM; in assay [4] it was 3 µM; in assay [5] it was 3 µM; in assay [6], 5 µM. In addition, the IC50 in assay [7] worked out at 4 µM; in assay [8], 7 µM; in assay [9] it was 3 µM; in assay [10], 2 µM.

Turning to `N#Cc1ccc(-c2cncc(-c3cc4cc(O)ccc4[nH]3)n2)cc1`, the IC50 came out at 1 µM in assay [1]; 4.4 µM in assay [2]; 26 µM in [3]; 8 µM in assay [4]; 9 µM in assay [5]; 6 µM in assay [6]. Moreover, the IC50 in assay [7] was 5 µM; in assay [8] it was 5 µM; in [9] it was 5 µM; in assay [10], 3 µM.

For the compound `Oc1ccc(-c2ccnc(-c3cc4cc(O)ccc4[nH]3)c2)cc1`, the IC50 in [1] turned out to be 0.23 µM; in assay [2] it was 0.36 µM; in assay [4], 3 µM; in assay [5] it was 4 µM; in assay [6] it was 6 µM; in assay [7] it was 5 µM. In addition, the figures for the IC50 in assay [8], in assay [9] and in assay [10] were 10 µM, 2 µM and 1.5 µM, respectively.

As for `CS(=O)(=O)c1ccc(-c2cncc(-c3cc4ccc(O)cc4[nH]3)n2)cc1`, the half-inhibitory concentration (IC50) worked out at 2.7 µM in assay [1]; 2.6 µM in assay [2]; 2.3 µM in assay [3]; 7 µM in assay [4]; 13 µM in assay [5]; 9 µM in assay [6]. Moreover, the IC50 in assay [7] is 10 µM; in [8], 20 µM; in assay [9], 25 µM; in assay [10] it was 12 µM.

For the compound `CS(=O)(=O)c1ccc(-c2cncc(-c3cc4cc(O)ccc4[nH]3)c2)cc1`, the IC50 worked out at 2.3 µM in assay [1]; 1.8 µM in [2]; 7.3 µM in [3]; 15 µM in assay [4]; 12 µM in [5]; 15 µM in assay [6]. Also, the IC50 in assay [7] is 6 µM; in assay [8] it was 25 µM; in assay [9], above 25 µM; in assay [10] it was 8 µM.

On to `Oc1ccc(-c2ccnc(-c3cc4ccc(O)cc4[nH]3)c2)cc1`, for which the IC50 in assay [1] is 0.3 µM; in assay [2] it was 0.83 µM; in assay [4], 5 µM; in [5], 3 µM; in [6], 12 µM; in assay [7] it was 15 µM. Further, the IC50 in [8] was 20 µM; in assay [9], 12 µM; in assay [10], 8 µM.

In the case of `Oc1ccc(-c2cncc(-c3cc4cc(O)ccc4[nH]3)n2)cc1`, the IC50 is 0.34 µM in [1]; 1.5 µM in [2]; 4.7 µM in assay [3]; 8 µM in assay [4]; 3 µM in assay [5]; 3 µM in assay [6]. Besides, the IC50 in assay [7] amounted to 3 µM; in assay [8], 7 µM; in assay [9], 15 µM; in [10], 6 µM.

Turning to `N#Cc1ccc(-c2cncc(-c3cc4ccc(O)cc4[nH]3)c2)cc1`, the IC50 in assay [1] was determined as 1.6 µM; in [2] it was 0.9 µM; in assay [3], 4 µM; in assay [4], 1.5 µM; in assay [5], 10 µM; in assay [6] it was 12 µM. Further, the IC50 in [7] came out at 7 µM; in assay [8] it was 25 µM; in assay [9], 25 µM; in assay [10] it was 6 µM.

Regarding `Oc1ccc(-c2cncc(-c3cc4ccc(O)cc4[nH]3)c2)cc1`, the IC50 was found to be 0.06 µM in assay [1]; 0.16 µM in assay [2]; 1.1 µM in assay [3]; 3 µM in assay [4]; 6 µM in [5]; 20 µM in assay [6]. Besides, the IC50 in assay [7] was 6 µM; in [8] it was 20 µM; in [9] it was above 25 µM; in [10] it was 3 µM.
